Data reported in ChEMBL document CHEMBL6087457, “Discovery of MDI-114215: A Potent and Selective LIMK Inhibitor To Treat Fragile X Syndrome” (J Med Chem, 2025).
Calls of active or inactive are those of the source. No cut-off for these calls is given here.

How the values were obtained:
[1] = Toxicity in CD-1 mouse assessed as adverse microscopic findings at 30 mg/kg/day, ip treated daily for 28 days; format: organism-based; conditions: in vivo, 672 h, time 28 day
In short: (§1)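 Male CD-1 mice, 6 weeks old at start, dosed with vehicle or 30 mg/kg/day i.p. once daily for 28 days, followed by a 2-week treatment-free recovery. Endpoints: body weight, food consumption, clinical signs, macro- and microscopic pathology, and organ weights (male sexual organs) after […] of dosing and after recovery. Data given as mean ± SEM.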

[2] = Toxicity in CD-1 mouse assessed as change in epididymis weight at 30 mg/kg/day, ip treated daily for 28 days; format: organism-based; conditions: in vivo, 672 h, time 28 day; in short: as §1
[3] = target: Cytochrome P450 2C19 (Homo sapiens, UniProt P33261); test: Inhibition of CYP2C19 (unknown origin); format: ADME, microsomes, Liver, Microsome
[4] = Toxicity in CD-1 mouse assessed as inflammatory cell infiltration in epididymis at 30 mg/kg/day, ip treated daily for 28 days measured after 14 days of recovery period; format: organism-based; conditions: in vivo, 672 h, time 28 day; in short: as §1
[5] = Toxicity in CD-1 mouse assessed as change in testis weight at 30 mg/kg/day, ip treated daily for 28 days; format: organism-based; conditions: in vivo, 672 h, time 28 day; in short: as §1
[6] = Toxicity in CD-1 mouse assessed as drug tolerance at 30 mg/kg/day, ip treated daily for 28 days; format: organism-based; conditions: in vivo, 672 h, time 28 day; in short: as §1
[7] = Drug concentration in plasma of CD-1 mouse at 30 mg/kg/day, ip treated daily for 28 days; format: ADME, organism-based; conditions: time 28 day
[8] = Toxicity in CD-1 mouse assessed as change in prostate weight at 30 mg/kg/day, ip treated daily for 28 days; format: organism-based; conditions: in vivo, 672 h, time 28 day; in short: as §1
[9] = Drug concentration in brain of CD-1 mouse at 30 mg/kg/day, ip treated daily for 28 days; format: ADME, organism-based; conditions: time 28 day, read-out: Ct
[10] = Toxicity in CD-1 mouse assessed as change in seminal vesicle weight at 30 mg/kg/day, ip treated daily for 28 days; format: organism-based; conditions: in vivo, 672 h, time 28 day; in short: as §1
[11] = Toxicity in CD-1 mouse assessed as body weight change at 30 mg/kg/day, ip treated daily for 28 days; format: organism-based; conditions: in vivo, 672 h, time 28 day; in short: as §1
[12] = Toxicity in CD-1 mouse assessed as adverse macroscopic findings at 30 mg/kg/day, ip treated daily for 28 days; format: organism-based; conditions: in vivo, 672 h, time 28 day; in short: as §1
[13] = Toxicity in CD-1 mouse assessed as effect on food consumption at 30 mg/kg/day, ip treated daily for 28 days; format: organism-based; conditions: in vivo, 672 h, time 28 day; in short: as §1
[14] = Toxicity in CD-1 mouse assessed as adverse clinical signs at 30 mg/kg/day, ip treated daily for 28 days; format: organism-based; conditions: in vivo, 672 h, time 28 day; in short: as §1
[15] = target: Cytochrome P450 2D6 (Homo sapiens, UniProt P10635); test: Inhibition of CYP2D6 (unknown origin); format: ADME, microsomes, Liver, Microsome
[16] = target: T1, Cytochrome P450 1A2 (Homo sapiens, UniProt P05177); test: Inhibition of CYP1A2 (unknown origin); format: ADME, microsomes, Liver, Microsome
T1 sequence (P05177 whole entry): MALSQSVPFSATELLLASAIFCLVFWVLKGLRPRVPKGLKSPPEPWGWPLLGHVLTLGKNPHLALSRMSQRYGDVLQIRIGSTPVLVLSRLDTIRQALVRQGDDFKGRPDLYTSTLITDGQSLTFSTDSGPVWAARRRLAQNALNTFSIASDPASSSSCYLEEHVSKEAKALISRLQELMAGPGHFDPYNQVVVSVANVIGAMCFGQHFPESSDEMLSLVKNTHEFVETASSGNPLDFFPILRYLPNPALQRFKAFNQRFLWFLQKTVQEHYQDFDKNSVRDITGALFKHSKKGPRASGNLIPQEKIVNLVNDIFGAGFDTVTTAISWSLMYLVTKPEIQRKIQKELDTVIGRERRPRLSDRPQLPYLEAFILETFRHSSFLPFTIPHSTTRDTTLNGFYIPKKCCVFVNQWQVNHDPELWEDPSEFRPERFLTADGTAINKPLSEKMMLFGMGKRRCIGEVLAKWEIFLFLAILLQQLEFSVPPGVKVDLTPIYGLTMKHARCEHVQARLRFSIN

[17] = target: LIM domain kinase 1 (Mus musculus) (UniProt P53668); test: Ex vivo inhibition of LIMK in hippocampus of Fmr1 KO mouse model of FXS assessed as reduction in p-cofilin level at 3 uM incubated for 30 mins by Western blot analysis; format: functional
In short: (§2)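 Acute hippocampal slices from P7–9 WT and Fmr1 KO mice, incubated with vehicle (DMSO) or 3 μM LIMK inhibitor. p-Cofilin and total cofilin measured by Western blot and expressed as a p-cofilin/cofilin ratio. n = 2–4 animals per group. Significance by one-way ANOVA with Dunnett's multiple comparisons test.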

[18] = target: LIM domain kinase 1 (Mus musculus) (UniProt P53668); test: Ex vivo inhibition of LIMK in hippocampus of mouse assessed as reduction in p-cofilin level at 3 uM incubated for 30 mins by Western blot analysis; format: functional; in short: as §2

LIM domain kinase 1 (Mus musculus), sequence (P53668 whole entry, the tested form may be a part): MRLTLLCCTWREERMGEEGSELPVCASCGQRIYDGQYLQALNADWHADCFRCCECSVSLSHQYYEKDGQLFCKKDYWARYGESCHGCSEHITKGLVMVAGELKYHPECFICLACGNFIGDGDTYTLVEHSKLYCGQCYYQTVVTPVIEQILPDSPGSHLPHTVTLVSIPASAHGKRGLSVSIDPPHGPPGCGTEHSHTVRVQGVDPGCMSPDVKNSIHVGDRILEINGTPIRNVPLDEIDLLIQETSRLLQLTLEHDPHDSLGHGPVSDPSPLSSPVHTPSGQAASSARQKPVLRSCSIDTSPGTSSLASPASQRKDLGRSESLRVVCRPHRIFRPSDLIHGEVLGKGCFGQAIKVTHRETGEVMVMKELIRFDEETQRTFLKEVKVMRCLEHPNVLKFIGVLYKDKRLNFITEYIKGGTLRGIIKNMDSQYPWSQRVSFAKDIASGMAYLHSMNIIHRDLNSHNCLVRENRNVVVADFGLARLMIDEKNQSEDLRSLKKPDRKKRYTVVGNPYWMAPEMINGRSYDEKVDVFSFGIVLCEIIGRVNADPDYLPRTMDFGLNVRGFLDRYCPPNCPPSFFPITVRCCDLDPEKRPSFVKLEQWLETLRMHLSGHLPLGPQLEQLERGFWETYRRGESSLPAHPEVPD
Cytochrome P450 2D6, sequence (P10635 whole entry): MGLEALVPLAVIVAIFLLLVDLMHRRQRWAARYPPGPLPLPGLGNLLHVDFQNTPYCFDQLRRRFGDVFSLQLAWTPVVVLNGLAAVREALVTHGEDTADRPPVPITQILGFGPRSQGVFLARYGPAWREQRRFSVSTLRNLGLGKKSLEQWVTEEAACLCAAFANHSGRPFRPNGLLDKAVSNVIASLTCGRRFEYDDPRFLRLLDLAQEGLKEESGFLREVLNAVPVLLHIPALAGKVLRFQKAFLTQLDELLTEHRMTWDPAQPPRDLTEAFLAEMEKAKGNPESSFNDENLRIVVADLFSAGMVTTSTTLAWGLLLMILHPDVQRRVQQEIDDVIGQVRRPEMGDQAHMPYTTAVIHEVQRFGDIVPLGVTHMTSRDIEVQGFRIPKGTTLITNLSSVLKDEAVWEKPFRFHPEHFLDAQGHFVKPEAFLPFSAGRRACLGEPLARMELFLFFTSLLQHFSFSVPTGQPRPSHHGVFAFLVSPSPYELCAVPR
Cytochrome P450 2C19, sequence (P33261 whole entry): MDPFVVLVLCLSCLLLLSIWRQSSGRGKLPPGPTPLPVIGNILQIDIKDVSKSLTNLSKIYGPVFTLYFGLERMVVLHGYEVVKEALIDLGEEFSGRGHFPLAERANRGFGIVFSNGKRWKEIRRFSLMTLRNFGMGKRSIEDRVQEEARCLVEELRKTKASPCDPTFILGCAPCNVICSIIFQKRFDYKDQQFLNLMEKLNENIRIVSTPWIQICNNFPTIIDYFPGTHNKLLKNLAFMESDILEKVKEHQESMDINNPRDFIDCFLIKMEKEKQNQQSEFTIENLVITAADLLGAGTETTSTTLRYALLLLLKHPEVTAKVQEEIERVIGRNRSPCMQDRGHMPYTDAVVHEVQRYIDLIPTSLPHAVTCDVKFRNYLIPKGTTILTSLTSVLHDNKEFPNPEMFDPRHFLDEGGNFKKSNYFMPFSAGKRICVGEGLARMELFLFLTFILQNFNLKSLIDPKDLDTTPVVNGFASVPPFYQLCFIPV

Row | Compound | Activity [1] | Activity [2] | IC50 [3] [µM] | Activity [4] | Activity [5] | Activity [6] | concentration at 672 h [7] [nM] | Activity [8] | concentration at 672 h [9] [nM] | Activity [10] | Activity [11] | Activity [12] | Activity [13] | Activity [14] | IC50 [15] [µM] | IC50 [16] [µM] | inhibition [17] | inhibition [18]
1 | O=C(c1ccc(S(=O)(=O)Nc2ccccc2)cc1)N(Cc1ccc(NCCO)cc1)CC1CC1 | Non-toxic | Non-toxic | 11 | Non-toxic | Non-toxic | Non-toxic | 903 | Non-toxic | 62 | Non-toxic | Non-toxic | Non-toxic | Non-toxic | Non-toxic | > 25 | > 25 |  | 
2 | CCn1c(=O)c(-c2ccc(Cl)cc2Cl)cc2cnc(Nc3ccc(N4CCNCC4)c(F)c3)nc21 |  |  |  |  |  |  |  |  |  |  |  |  |  |  |  |  | Active | Active
3 | Cc1c[nH]c2ncnc(-c3ccc(NC(=O)N(CCO)c4ccccc4)cc3)c12 |  |  |  |  |  |  |  |  |  |  |  |  |  |  |  |  | Active | Active
